Columns and labels:
Assay type in all cases: functional, Homo sapiens
K562 [1] = assay: Rhodamine-123 accumulation in K562 cells with or without expression of PGP protein at a concentration of 1 nM
Outline: (§1)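 K562R (adriamycin-resistant, Pgp-expressing) cells, kept under continuous 10^-6 M adriamycin, were washed twice and suspended at 10⁶ cells/mL in RPMI. Modulator was added for 15 min at 37 °C, then rhodamine-123 at 0.05 µg/mL final for 1 h at 37 °C. Fluorescence at […] was read by flow cytometry in arbitrary units, as the mean of at least 3 independent experiments.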

K562 [2] = assay: Rhodamine-123 accumulation in K562 cells with or without expression of PGP protein at a concentration of 1 uM; outline: as §1
K562 [3] = assay: Rhodamine-123 accumulation in K562 cells with or without expression of PGP protein at a concentration of 0.1 uM; outline: as §1
K562 [4] = assay: Rhodamine-123 accumulation in K562 cells with or without expression of PGP protein at a concentration of 0.01 uM; outline: as §1

| SMILES | Rhodamine-123 accumulation (K562 [1]) [arbitrary units] | Rhodamine-123 accumulation (K562 [2]) [arbitrary units] | Rhodamine-123 accumulation (K562 [3]) [arbitrary units] | Rhodamine-123 accumulation (K562 [4]) [arbitrary units] |
| --- | --- | --- | --- | --- |
| O=C(c1cc(=O)c2c(O)cccc2o1)N1CCN(Cc2ccccc2)CC1 | 45 | 136 | 95 | 72 |
| COc1cc(OC)c2c(c1)O/C(=C\c1ccccc1)C2=O | 40 | 249 | 203 | 178 |
| O=C(c1ccccc1)N1CCN(C(=O)c2cc(=O)c3c(O)cccc3o2)CC1 | 38 | 42 | 47 | 45 |
| O=C(c1cc(=O)c2c(O)cccc2o1)N1CCN(c2ccccc2)CC1 | 39 | 82 | 57 | 40 |
| COc1cc(OC)c2c(O)c(-c3ccccc3)cnc2c1 | 36 | 82 | 55 | 43 |
| O=C(NCc1ccc(Cl)cc1)c1cc(=O)c2c(O)cccc2o1 | 50 | 46 | 45 | 42 |
| CN1CCN(C(=O)c2cc(=O)c3c(O)cccc3o2)CC1 | 76 | 207 | 138 | 134 |
| O=C(c1cc(=O)c2c(O)cccc2o1)N1CCCCC1 | 43 | 45 | 44 | 46 |
| CC(=O)N1CCN(C(=O)c2cc(=O)c3c(O)cccc3o2)CC1 | 41 | 38 | 37 | 43 |
| O=C(c1cc(=O)c2c(O)cccc2o1)N1CCOCC1 | 39 | 42 | 44 | 41 |
| CCN1CCN(C(=O)c2cc(=O)c3c(O)cccc3o2)CC1 | 40 | 85 | 47 | 44 |
| COc1cc(OC)c2c(=O)c(-c3ccccc3)coc2c1 [5,7-DIMETHOXYISOFLAVONE] | 40 | 49 | 46 | 54 |
| C/C=C/C[C@@H](C)[C@@H](O)[C@H]1C(=O)N[C@@H](CC)C(=O)N(C)CC(=O)N(C)[C@@H](CC(C)C)C(=O)N[C@@H](C(C)C)C(=O)N(C)[C@@H](CC(C)C)C(=O)N[C@@H](C)C(=O)N[C@H](C)C(=O)N(C)[C@@H](CC(C)C)C(=O)N(C)[C@@H](CC(C)C)C(=O)N(C)[C@@H](C(C)C)C(=O)N1C [CYCLOSPORINE] | 72 | 102 | 87 | 80 |
